The results in this text go back to ChEMBL document CHEMBL1255247, “Induction of L1 and L2 beta-lactamases of Stenotrophomonas maltophilia” (2008).

Experiment [1] deals with Stenotrophomonas maltophilia. Put plainly: Antibacterial activity against Stenotrophomonas maltophilia isolate KJ deficient in L1 beta lactamase gene by Etest. Type of experiment: functional.
Experiment [2] has as its system Stenotrophomonas maltophilia. Put plainly: Antibacterial activity against Stenotrophomonas maltophilia isolate KJ deficient in L1 beta lactamase gene at 50 ug/ml. Type of experiment: functional, organism-based.
Experiment [3] deals with Stenotrophomonas maltophilia. Put plainly: Antibacterial activity against Stenotrophomonas maltophilia isolate KJ deficient in L2 beta lactamase gene by Etest. Type of experiment: functional.
In experiment [4] the test system is Stenotrophomonas maltophilia. As to the kind of experiment: Antibacterial activity against Stenotrophomonas maltophilia isolate KJ deficient in L2 beta lactamase gene at 50 ug/ml. Type of experiment: functional, organism-based.
Experiment [5] concerns Stenotrophomonas maltophilia. As to the kind of experiment: Ratio of induction of xylE gene expression in Stenotrophomonas maltophilia isolate KJ deficient in L1 beta lactamase gene to induction of xylE gene expression in Stenotrophomonas maltophilia isolate KJ deficient in L2 beta lactamase gene assessed as catechol 2,3-dioxygenase activity at 50 ug/ml. Type of experiment: functional.

Experiment [6] has as its system Stenotrophomonas maltophilia. As to the kind of experiment: Antibacterial activity against Stenotrophomonas maltophilia isolate KJ by Etest. Type of experiment: functional.
Experiment [7] has as its system Stenotrophomonas maltophilia. Put plainly: Ratio of induction of xylE gene expression in Stenotrophomonas maltophilia isolate KJ deficient in L1 beta lactamase gene to induction of xylE gene expression in Stenotrophomonas maltophilia isolate KJ deficient in L2 beta lactamase gene assessed as catechol 2,3-dioxygenase activity at 8 ug/ml. Type of experiment: functional. The method, boiled down:
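xylE reporter (C23O) assay in L1- or L2-knockout mutants of strain KJ. Overnight cultures diluted to OD450 0.15 and grown 0.5 h at 37°C, then exposed to β-lactam inducer, by default for 2.5 h. C23O activity measured in intact cells with OD450 recorded. Specific activity is nmol substrate converted/min per A450 unit. At least three repeats.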

For experiment [8], the system named is Stenotrophomonas maltophilia. Put plainly: Antibacterial activity against Stenotrophomonas maltophilia isolate KJ deficient in L2 beta lactamase gene at 8 ug/ml. Type of experiment: functional, organism-based.
For experiment [9], the system named is Stenotrophomonas maltophilia. As to the kind of experiment: Ratio of induction of xylE gene expression in Stenotrophomonas maltophilia isolate KJ deficient in L1 beta lactamase gene to induction of xylE gene expression in Stenotrophomonas maltophilia isolate KJ deficient in L2 beta lactamase gene assessed as catechol 2,3-dioxygenase activity at 16 ug/ml. Type of experiment: functional.

Experiment [10] relates to Stenotrophomonas maltophilia. As to the kind of experiment: Antibacterial activity against Stenotrophomonas maltophilia isolate KJ deficient in L1 beta lactamase gene at 16 ug/ml. Type of experiment: functional, organism-based.
Experiment [11] relates to Stenotrophomonas maltophilia. Put plainly: Induction of xylE gene expression in Stenotrophomonas maltophilia isolate KJ deficient in L2 beta lactamase gene assessed maximum catechol 2,3-dioxygenase activity at 50 ug/ml after 2.5 hrs. Type of experiment: functional, organism-based. The method, boiled down:
(§1)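 xylE (catechol 2,3-dioxygenase) reporter induction in the L1 or L2 knockout of strain KJ. Overnight cultures were diluted to OD450 0.15 and grown 0.5 h at 37°C, then exposed to β-lactam inducer (default 50 μg/ml, 2.5 h). C23O activity was read in intact cells with OD450. 1 U = 1 nmol substrate/min; specific activity is U per A450 unit. Each experiment was run ≥3 times.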

Experiment [12] relates to Stenotrophomonas maltophilia. As to the kind of experiment: Induction of xylE gene expression in Stenotrophomonas maltophilia isolate KJ deficient in L2 beta lactamase gene assessed maximum catechol 2,3-dioxygenase activity at 1 ug/ml. Type of experiment: functional, organism-based. The method, boiled down:
as §1

Experiment [13] relates to Stenotrophomonas maltophilia. Put plainly: Induction of xylE gene expression in Stenotrophomonas maltophilia isolate KJ deficient in L1 beta lactamase gene assessed maximum catechol 2,3-dioxygenase activity at 1 ug/ml. Type of experiment: functional, organism-based. The method, boiled down:
as §1

In experiment [14] the test system is Stenotrophomonas maltophilia. As to the kind of experiment: Induction of xylE gene expression in Stenotrophomonas maltophilia isolate KJ deficient in L1 beta lactamase gene assessed maximum catechol 2,3-dioxygenase activity at 50 ug/ml after 3 hrs. Type of experiment: functional, organism-based. The method, boiled down: as §1

As usually defined, the MIC is the least concentration at which growth counts as inhibited. Read a high MIC as weaker potency.

Converted amounts (≈) assume the structure as drawn. The source made the active and inactive calls. No cut-off for these calls is given here.

Turning to `CC1(C)S[C@@H]2[C@H](NC(=O)[C@H](N)c3ccccc3)C(=O)N2[C@H]1C(=O)O` [AMPICILLIN], the MIC in experiment [1], in [3] and in experiment [6] was more than 2050 µg/mL throughout. Besides, the outcome in [2] and in experiment [4] was inactive. Moreover, the Ratio in experiment [5] turned out to be 0.9.

Regarding `C[C@H]1[C@H](NC(=O)/C(=N\OC(C)(C)C(=O)O)c2csc(N)n2)C(=O)N1S(=O)(=O)O` [AZTREONAM], the MIC in experiment [1] and in experiment [6] was more than 2050 µg/mL each time. The Ratio in experiment [7] was 7.9. Moreover, the result in experiment [8] was Active.

Turning to `CC1(C)S[C@@H]2[C@H](NC(=O)C(C(=O)O)c3ccccc3)C(=O)N2[C@H]1C(=O)O` (some centres undefined) [CARBENICILLIN], the MIC came to 1020 µg/mL (≈ 2710 µM) in experiment [1], 64 µg/mL (≈ 169 µM) in [3] and 1020 µg/mL (≈ 2710 µM) in experiment [6]. Also, the outcome in experiment [2] and in experiment [4] was inactive. Further, in experiment [5], the Ratio is 3.4.

In the case of `CO/N=C(\C(=O)N[C@@H]1C(=O)N2C(C(=O)[O-])=C(C[N+]3(C)CCCC3)CS[C@H]12)c1csc(N)n1` [CEFEPIME], the MIC came out at 64 µg/mL (≈ 133 µM) in experiment [1], 4 µg/mL (≈ 8.32 µM) in experiment [3] and 64 µg/mL (≈ 133 µM) in [6].

For `CCN1CCN(C(=O)N[C@@H](C(=O)N[C@@H]2C(=O)N3C(C(=O)O)=C(CSc4nnnn4C)CS[C@H]23)c2ccc(O)cc2)C(=O)C1=O` [CEFOPERAZONE], the figures for the MIC in [1], in experiment [3] and in experiment [6] were 32 µg/mL (≈ 49.6 µM), 64 µg/mL (≈ 99.1 µM) and 128 µg/mL (≈ 198 µM), respectively. Also, the Ratio in [9] came to 1.4. Moreover, in [10], the outcome was Active.

For `CO/N=C(\C(=O)N[C@@H]1C(=O)N2C(C(=O)O)=C(COC(C)=O)CS[C@H]12)c1csc(N)n1` [CEFOTAXIME], the MIC is 128 µg/mL (≈ 281 µM) in experiment [1], 128 µg/mL (≈ 281 µM) in experiment [3] and 256 µg/mL (≈ 562 µM) in [6]. For the same molecule, the outcome in experiment [2] and in experiment [4] was inactive. Further, the Ratio in experiment [5] was 3.2.

`CO[C@@]1(NC(=O)Cc2cccs2)C(=O)N2C(C(=O)O)=C(COC(N)=O)CS[C@@H]21` [CEFOXITIN]: the results for the MIC in [1], in experiment [3] and in experiment [6] were 128 µg/mL (≈ 299 µM), 1020 µg/mL (≈ 2400 µM) and 1020 µg/mL (≈ 2400 µM), respectively. Moreover, the outcome in experiment [2] and in experiment [4] was inactive. The Ratio in experiment [5] was 0.2.

Regarding `CO/N=C(\C(=O)N[C@@H]1C(=O)N2C(C(=O)O)=C(CSc3nc(=O)c(O)nn3C)CS[C@H]12)c1csc(N)n1` [CEFTRIAXONE], the results for the MIC in [1], in experiment [3] and in experiment [6] were 128 µg/mL (≈ 231 µM), 128 µg/mL (≈ 231 µM) and 256 µg/mL (≈ 462 µM), respectively. Moreover, the outcome in [2] and in experiment [4] was inactive. For the same molecule, in [5], the Ratio was 5.5.

In the case of `CO/N=C(\C(=O)N[C@@H]1C(=O)N2C(C(=O)O)=C(COC(N)=O)CS[C@H]12)c1ccco1` [CEFUROXIME], the MIC in experiment [1] was found to be 1020 µg/mL (≈ 2410 µM); in experiment [3], 1020 µg/mL (≈ 2410 µM); in experiment [6] it was 2050 µg/mL (≈ 4830 µM). Besides, the outcome in experiment [2] and in experiment [4] was inactive. Further, the result in experiment [11], in experiment [12], in [13] and in experiment [14] was Active. For the same molecule, the Ratio in experiment [5] is 2.4.

`C[C@@H](O)[C@H]1C(=O)N2C(C(=O)O)=C(SCCNC=N)C[C@H]12` [IMIPENEM ANHYDROUS]: the MIC is 8 µg/mL (≈ 26.7 µM) in [1], more than 32 µg/mL in experiment [3] and more than 32 µg/mL in experiment [6].

For `C[C@@H](O)[C@H]1C(=O)N2C(C(=O)O)=C(S[C@@H]3CN[C@H](C(=O)N(C)C)C3)[C@H](C)[C@H]12` [MEROPENEM], the MIC is 0.5 µg/mL (≈ 1.3 µM) in experiment [1], more than 32 µg/mL in experiment [3] and more than 32 µg/mL in [6].

`CCN1CCN(C(=O)N[C@@H](C(=O)N[C@@H]2C(=O)N3[C@@H]2SC(C)(C)[C@@H]3C(=O)O)c2ccccc2)C(=O)C1=O` [PIPERACILLIN]: the figures for the MIC in experiment [1], in [3] and in [6] were 256 µg/mL (≈ 495 µM), 512 µg/mL (≈ 989 µM) and 1020 µg/mL (≈ 1980 µM), respectively. Also, the result in experiment [2] and in [4] was inactive. In addition, the Ratio in experiment [5] is given as 1.7.
